Reference: ChEMBL document CHEMBL1255261, “Lethal mutagenesis of picornaviruses with N-6-modified purine nucleoside analogues” (Antimicrob Agents Chemother, 2008)

What was measured:
[1] = Cytotoxicity against human HeLaS3 cells assessed cell viability at 0.05 after 24 hrs by Alamar blue assay; assay type: cell-based, HeLa S3; conditions: read-out: Activity
Summary of the method: (§1)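 HeLa S3 cells were seeded at 2 × 10^3 per well in DMEM/F-12 with 2% FBS and allowed to adhere 1 h at 37°C. Nucleoside in medium (0.05–2 mM) was added with continuous exposure at 37°C. Resazurin (Alamar blue) was added 6 h before the 24 h read. Percent reduction was taken from A570 corrected by A590 and normalized to vehicle (DMSO) cells set at 100%. Triplicate wells, mean ± SD.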

[2] = Metabolic stability in human HeLaS3 cells assessed as JA28-triphosphate at 0.5 mM after 2 hrs by reverse-phase HPLC; assay type: ADME, cell-based; conditions: hela s3, 2 h, 500 µM
Summary of the method: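 Suspension-adapted HeLa S3 cells at 5 × 10^6 cells/ml in S-MEM with 2% dialyzed FBS were pretreated with actinomycin D (2.5 μg/ml, 15 min, 37°C). Nucleoside was then added to 0.5 mM final with 1% DMSO, 2 h at 37°C. Cells were extracted with ice-cold 0.6 M TCA, then trioctylamine/trichlorotrifluoroethane. Aqueous layer was run on C18 reversed-phase HPLC (CH3CN gradient in KH2PO4, pH 6.0). Triphosphate was identified by retention time and UV spectrum against synthesized standard.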

Enterovirus C [3] = assay: Antiviral activity against Poliovirus infected in compound pre-treated HeLaS3 cells assessed as reduction in viral titer at 0.5 mM after 6 hrs relative to control; assay type: functional, HeLa S3; parameters: scale not given: the % may be the effect or the level left
Summary of the method: (§2)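 HeLa S3 cells (DMEM/F-12, 2% dialyzed FBS, 37°C, 5% CO2) pretreated 1 h with nucleoside (0.5 or 2 mM), then infected with PV at MOI 5. Fresh medium with analogue added, infection run 6 h at 37°C. Cell-associated virus collected by freeze-thaw and titred on HeLa S3 monolayers. Result given as percent titer reduction versus untreated control.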

Coxsackievirus [4] = assay: Antiviral activity against Coxsackievirus infected in compound pre-treated HeLaS3 cells assessed as reduction in viral titer at 0.5 mM after 6 hrs relative to control; assay type: functional, HeLa S3; parameters: scale not given: the % may be the effect or the level left
Summary of the method: (§3)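 HeLa S3 cells pretreated with nucleoside (0.5 or 2 mM) for 1 h, then infected with CVB3 at MOI 5. Fresh medium containing the analogue was added and infection ran 6 h at 37°C. Cell-associated virus was collected by freeze-thaw and titrated on HeLa S3 monolayers. Result is percent reduction in titer versus untreated infection.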

Enterovirus C [5] = assay: Antiviral activity against Poliovirus infected in compound pre-treated HeLaS3 cells assessed as reduction in viral titer at 2 mM after 6 hrs relative to control; assay type: functional, HeLa S3; parameters: scale not given: the % may be the effect or the level left; summary of the method: as §2
Coxsackievirus [6] = assay: Antiviral activity against Coxsackievirus infected in compound pre-treated HeLaS3 cells assessed as reduction in viral titer at 2 mM after 6 hrs relative to control; assay type: functional, HeLa S3; parameters: scale not given: the % may be the effect or the level left; summary of the method: as §3
[7] = Cytotoxicity against human HeLaS3 cells assessed cell viability at 2 mM after 24 hrs by Alamar blue assay; assay type: cell-based, HeLa S3; conditions: read-out: Activity; summary of the method: as §1

Structure (SMILES): OC[C@H]1O[C@@H](n2cnc3c(NO)ncnc32)[C@H](O)[C@@H]1O
- viability at 24 h [1]: 61%
- Stability [2]: Stable
- Activity (Enterovirus C [3]): 98%
- Activity (Coxsackievirus [4]): 97%

Structure (SMILES): Nc1nc2c(ncn2[C@@H]2O[C@H](CO)[C@@H](O)[C@H]2O)/c(=N\O)[nH]1
- Activity (Enterovirus C [5]): 99.97%
- Activity (Coxsackievirus [6]): 99.99%
- viability at 24 h, 2000 µM [7]: 37%

Structure (SMILES): NNc1ncnc2c1ncn2[C@@H]1O[C@H](CO)[C@@H](O)[C@H]1O
- viability at 24 h [1]: 56%
- Activity (Enterovirus C [3]): 99.7%
- Activity (Coxsackievirus [4]): 99.9%

Structure (SMILES): CO/N=c1/[nH]cnc2c1ncn2[C@@H]1O[C@H](CO)[C@@H](O)[C@H]1O
- Activity (Enterovirus C [5]): 81%
- Activity (Coxsackievirus [6]): 22%

Structure (SMILES): CO/N=c1/[nH]c(N)nc2c1ncn2[C@@H]1O[C@H](CO)[C@@H](O)[C@H]1O
- Activity (Enterovirus C [5]): 45%
- Activity (Coxsackievirus [6]): 0%

Structure (SMILES): CN(N)c1ncnc2c1ncn2[C@@H]1O[C@H](CO)[C@@H](O)[C@H]1O
- Activity (Enterovirus C [5]): 35%
- Activity (Coxsackievirus [6]): 0%

Structure (SMILES): NNc1nc(N)nc2c1ncn2[C@@H]1O[C@H](CO)[C@@H](O)[C@H]1O
- Activity (Enterovirus C [5]): 97%
- Activity (Coxsackievirus [6]): 95%
- viability at 24 h, 2000 µM [7]: 57%

Structure (SMILES): CN(N)c1nc(N)nc2c1ncn2[C@@H]1O[C@H](CO)[C@@H](O)[C@H]1O
- Activity (Enterovirus C [5]): 88%
- Activity (Coxsackievirus [6]): 11%
